Cneo AK release = Cryptococcus neoformans lysis via adenylate kinase release; actives 0.2% (n = 360,000); C. neoformans lysis, adenylate kinase release luminescence, 4 h; normalised: neutral wells 0, clomiphene wells 100; lysis activity, % at 15 µM;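 active = mean lysis activity across replicates of at least 80%, whatever share of replicates individually reach that level; inactive = mean lysis activity below 80%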
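Assay system: Cryptococcus neoformans yeast cells / Dosing: single-point compound dose / Timing: 4 h at 37 °C static, read 1 h later / Measured by: luminescence of released adenylate kinase using an AK detection reagent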
SIRT5 block = blocks human SIRT5 desuccinylation of peptide; Purified SirT5, succinyl-peptide AMC, trypsin-coupled fluorescence; inhibition, % at 15 µM; actives 1.1% (n = 330,000); AID 652115; in the data active = inhibition above about 15%
Target sequence (Q9NXA8 whole entry, looked up): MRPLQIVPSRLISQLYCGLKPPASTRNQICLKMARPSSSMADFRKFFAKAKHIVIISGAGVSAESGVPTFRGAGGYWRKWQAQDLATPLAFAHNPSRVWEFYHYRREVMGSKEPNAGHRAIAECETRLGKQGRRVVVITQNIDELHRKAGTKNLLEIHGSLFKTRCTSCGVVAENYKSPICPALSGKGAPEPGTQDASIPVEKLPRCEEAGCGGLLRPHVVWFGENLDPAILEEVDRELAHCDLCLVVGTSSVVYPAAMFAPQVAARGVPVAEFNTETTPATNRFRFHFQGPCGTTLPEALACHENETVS
PGC1a acetyl inh = modulators of PGC1a acetylation; actives 0.17% (n = 350,000); AID 651687; inhibition, % at 15.6 µM; U2OS PGC1a acetylation, AlphaScreen anti-acetyl-lysine; with virally co-expressed GCN5 acetyltransferase;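 active = every replicate shows inhibition of at least 40%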;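 also: 0% = neutral control wells and 100% = positive control wells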
Statin myotox sup = protects C2C12 myotubes from simvastatin toxicity; rescue of ATP level, % at 7.49 µM; ATP luminescence, 48 h; scaled: DMSO 0, geranylgeraniol control 100; actives 0.78% (n = 330,000);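 active = mean ATP rescue above about 67%, or every replicate alone reaching that limit, limit read from the data, passing the limit was not always enough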;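 also: myotubes were challenged with 10 µM simvastatin during compound exposure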
S100A4 MyoIIA = S100A4-myosin IIA interaction inhibition; S100A4/TAMRA-MyoIIA peptide fluorescence polarization; inhibition, % at 10.7 µM; actives 0.14% (n = 360,000); P26447; AID 652163;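 active = mean inhibition of at least 70% across replicates, with every replicate also reaching that level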
Target sequence (P26447 whole entry, looked up): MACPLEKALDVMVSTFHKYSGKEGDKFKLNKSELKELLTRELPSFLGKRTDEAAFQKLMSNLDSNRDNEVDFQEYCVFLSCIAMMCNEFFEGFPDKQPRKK
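Material: S100A4 monomer (human). Medium: Calcium-containing HEPES buffer, pH 7.2. Probe or stimulus: labelled myosin peptide probe, 5 nM. Compound dosing: one concentration per compound. Timing: polarization read 5 min after assay mix addition, stable 5–60 min. Benchmarks: DMSO as neutral control, TFP as positive control.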
rRNA inh HTS = inhibitors of bacterial rRNA selective over humanized ribosomes; E. coli WT GFP vs humanized-ribosome RFP mutants, fluorescence, 24 h; stronger effect = lower value; DMSO median 0, no signal -100; GFP signal change (wild-type ribosome), % (no concentration beside the values); actives 1.6% (n = 350,000);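 active = significant combined selectivity score with lowered wild-type GFP, culture density cut under 30%, mutant RFP and density less affected; inactive = any of these conditions unmet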
The depositor's hits bear a star. Most compounds without a hit are left out; they make up all but 3% or so of the library.

Screening Cc1ccc(-c2ccc([C@@H]3[C@@H](CO)N4CCCCN(S(=O)(=O)c5cccc(C)c5)C[C@H]34)cc2)cc1 returned Cneo AK release 5, SIRT5 block 23*, PGC1a acetyl inh -18 and S100A4 MyoIIA 11.
CC[C@H](C)[C@@H]1NC(=O)[C@@H](CC(C)C)NC(=O)[C@H](C(C)C)NC(=O)[C@H]2CSSC[C@H](NC1=O)C(=O)N2 was read as Cneo AK release 0, SIRT5 block 2, PGC1a acetyl inh 72*, Statin myotox sup -213, S100A4 MyoIIA 0 and rRNA inh HTS -9.
N#CC1=C(SCC(=O)Nc2nccs2)NC(=O)CC1c1ccccc1 (stereo not drawn) was read as Cneo AK release -2, SIRT5 block 0, PGC1a acetyl inh 8, Statin myotox sup 1, S100A4 MyoIIA -2 and rRNA inh HTS -28*.
`C[C@@H]1CN([C@@H](C)CO)S(=O)(=O)c2ccc(C3=CCCCC3)cc2O[C@@H]1CN(C)Cc1ccccn1` gave Cneo AK release -4, SIRT5 block 2, PGC1a acetyl inh -11, Statin myotox sup -156, S100A4 MyoIIA -10 and rRNA inh HTS -45.
CCCN1C(=O)c2ccc(C(=O)Nc3ccccc3C(=O)O)cc2C1=O was read as Cneo AK release -3, SIRT5 block 0, PGC1a acetyl inh 0, Statin myotox sup 8, S100A4 MyoIIA -6 and rRNA inh HTS -21*.
For Cc1ccc(S(=O)(=O)N(C)C[C@H]2OCCCC[C@H](C)Oc3ccc(NS(=O)(=O)c4ccccc4)cc3C(=O)N([C@@H](C)CO)C[C@H]2C)cc1 the results were Cneo AK release 0, SIRT5 block 23*, PGC1a acetyl inh 0, Statin myotox sup 48, S100A4 MyoIIA -15 and rRNA inh HTS 0.
Screening O=C(C1CCCC1)N1CC(=O)N2[C@@H](CO)[C@@H](c3ccc(C#CC4CCCC4)cc3)[C@@H]2C1 returned SIRT5 block 1, PGC1a acetyl inh 3, S100A4 MyoIIA 9 and rRNA inh HTS -36.
CCCCCC(=O)Nc1nc(C)c(-c2csc(Nc3cc(Cl)ccc3OC)n2)s1 was read as Cneo AK release 2, SIRT5 block 24*, PGC1a acetyl inh 3, Statin myotox sup -34, S100A4 MyoIIA -6 and rRNA inh HTS 2.
Screening CCOC(=O)C1(Cc2cccc(Cl)c2)CCCN(C(=O)c2cn[nH]c2)C1 (stereo not drawn) returned Cneo AK release -1, SIRT5 block -2, PGC1a acetyl inh -11, Statin myotox sup 3, S100A4 MyoIIA -25 and rRNA inh HTS -1.
`CS(=O)(=O)Nc1ccc2c(c1)[C@@H]1C[C@@H](CC(=O)N3CCOCC3)O[C@@H](CO)[C@@H]1O2` gave Cneo AK release -6, SIRT5 block 2, PGC1a acetyl inh -23, Statin myotox sup 4, S100A4 MyoIIA -5 and rRNA inh HTS 3.
For CCN1/C(=C/C=C/c2oc3ccc(-c4ccccc4)cc3[n+]2CC)Oc2ccc(-c3ccccc3)cc21 the results were Cneo AK release -7, SIRT5 block 2, PGC1a acetyl inh 34, Statin myotox sup -97, S100A4 MyoIIA active and rRNA inh HTS 87.
For O=C(C1CC1)N1CC2(C1)[C@@H](c1ccccc1)[C@@H](CO)N2Cc1nccs1 the results were SIRT5 block 1, PGC1a acetyl inh 9, S100A4 MyoIIA -4 and rRNA inh HTS -1.
Screening Cc1ccc(N2C(=O)C(F)(F)C2c2ccccc2)cc1 (stereo not drawn) returned Cneo AK release 2, SIRT5 block 1, Statin myotox sup 13, S100A4 MyoIIA 5 and rRNA inh HTS 16.
`CCN1C(=O)[C@H]2[C@@H](c3ccc(-c4cccc(Cl)c4)c(OC)c3)N[C@@](CC(C)C)(C(=O)OC)[C@H]2C1=O` gave Cneo AK release 0, SIRT5 block 25*, PGC1a acetyl inh 34, Statin myotox sup 9, S100A4 MyoIIA -5 and rRNA inh HTS 7.
`O=S(=O)(N[C@@H]1CC[C@@H](CCn2cc(Cc3ccccc3)nn2)O[C@@H]1CO)c1ccccc1F` gave Cneo AK release 0, SIRT5 block -5, PGC1a acetyl inh -2, Statin myotox sup -5, S100A4 MyoIIA 16 and rRNA inh HTS -4.
CSc1nncn1/N=C/c1ccc2c(c1)OCO2 was read as Cneo AK release 1, PGC1a acetyl inh 17 and Statin myotox sup 106*.
`O=C(CC(F)(F)F)N1C[C@H]2[C@@H](c3ccccc31)[C@H](CO)N2C(=O)CN1CCOCC1` gave Cneo AK release 0, SIRT5 block 0, PGC1a acetyl inh 2, Statin myotox sup 0, S100A4 MyoIIA 11 and rRNA inh HTS 4.
`C[C@@H]1CCCCO[C@@H](CN(C)C(=O)Cc2ccccc2)[C@H](C)CN([C@@H](C)CO)C(=O)c2cc(NC(=O)Cc3ccccc3)ccc2O1` gave Cneo AK release -4, SIRT5 block 6, PGC1a acetyl inh -2, Statin myotox sup 24, S100A4 MyoIIA 126* and rRNA inh HTS -6.
`COc1ccccc1N1CCN(C(=O)c2ccc(S(=O)(=O)N3CCCCCC3)cc2)CC1` gave Cneo AK release 6, PGC1a acetyl inh -18 and Statin myotox sup 127*.
Screening Cc1cccc(-c2csc(N)c2C(=O)OC(C)C)c1 returned Cneo AK release 1, PGC1a acetyl inh -12 and Statin myotox sup 116*.
CC(=O)c1ccc(NC(=O)C2=CC(c3cccs3)=NS(=O)(=O)N2C)cc1 was read as Cneo AK release 6, SIRT5 block 6, PGC1a acetyl inh 14, Statin myotox sup 2, S100A4 MyoIIA 2 and rRNA inh HTS -21*.
N#Cc1cc(Cl)c(NCC2CCCO2)cc1C#N (stereo not drawn) was read as Cneo AK release 2, SIRT5 block -2, Statin myotox sup -4, S100A4 MyoIIA -4 and rRNA inh HTS 18.
`O=C1O[C@H](c2ccccc2)[C@H](c2ccccc2)N2[C@H]1[C@@H](C(=O)Nc1nc3ccccc3s1)[C@]1(C(=O)Nc3ccc(C#CCCO)cc31)[C@H]2c1ccc(OCCO)cc1` gave Cneo AK release -3, SIRT5 block 7 and S100A4 MyoIIA 3.
Screening O=C(CSc1nc2ccc(Cl)cc2[nH]1)NCCc1ccccc1 returned SIRT5 block 8, S100A4 MyoIIA 11 and rRNA inh HTS -9.
Screening C[C@H](CO)N1C[C@H](C)[C@@H](CN(C)C(=O)C2CCOCC2)Oc2ncc(C#CC3(O)CCCC3)cc2C1=O returned Cneo AK release 0, SIRT5 block -3, PGC1a acetyl inh 7, Statin myotox sup -2, S100A4 MyoIIA 8 and rRNA inh HTS -3.
`Cc1ccc(-c2csc(NC(=O)CCNC(=O)c3ccco3)n2)cc1` gave SIRT5 block 0, PGC1a acetyl inh 11, S100A4 MyoIIA -1 and rRNA inh HTS -36*.
For Clc1ccc(-c2csc(N/N=C\c3cccnc3)n2)cc1 the results were SIRT5 block -5, S100A4 MyoIIA -6 and rRNA inh HTS -21*.
`COc1ccc(S(=O)(=O)N(C)C[C@@H]2OCCCC[C@H](C)Oc3ccc(NS(=O)(=O)c4ccccc4)cc3C(=O)N([C@@H](C)CO)C[C@H]2C)cc1` gave Cneo AK release -2, SIRT5 block 4, PGC1a acetyl inh -6, S100A4 MyoIIA -14 and rRNA inh HTS -2.
COC(=O)c1ccc2nc(-c3ccccc3)c(Cc3ccccc3)n2c1 was read as SIRT5 block -4, S100A4 MyoIIA -2 and rRNA inh HTS -5.
Cc1[nH]c2c(C)cccc2c1CCNS(=O)(=O)c1cccc([N+](=O)[O-])c1 was read as SIRT5 block -3, S100A4 MyoIIA -7 and rRNA inh HTS -18.
